Screens from PubChem.
Shown are actives, neighbours in structure and some others; about 5.1% of the full set was active somewhere.
NF-kB neuron act: activators of NF-kB expression in neurons, primary screen, cell-based, HTS; human neuronal cells, NF-kB reporter expression; active compounds read high; fold change at 12.5 µM; 1.6% of 190,000 active; in the data active = fold change above about 3.3
STAT3 blocker: IL-6 driven STAT3 reporter inhibitors, primary screen, U3A cells, luciferase, luminescence, MLSCN library; inhibition, % at 5.5 µM; AID 862, 2007; IL-6 STAT3-luciferase reporter; host cell line lacks STAT1; 0.89% of 190,000 active;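 active = inhibition above the mean inhibition across all screened compounds plus 3 SD, cut at about 44% in these data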
STAT1 blocker: STAT1 signaling inhibitors, primary screen, cell-based, HTS, luciferase reporter; NIH 3T3 STAT1-luciferase reporter, IFN-gamma, luminescence; inhibition, % at 5.5 µM; 0.35% of 200,000 active; AID 920, 2007;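 active = inhibition above a set limit, the mean inhibition across all tested compounds plus 3 SD, cut at about 34% in these data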
STAT1 act: STAT1 signaling activators, primary screen, cell-based, HTS, luciferase reporter | 2.6% of 200,000 active | NIH 3T3 STAT1-luciferase reporter, IFN-gamma, luminescence; 100% = IFN-gamma alone, no compound | activation (% of control), % at 5.5 µM;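 active = activation above the screen-wide mean activation plus 3 SD, cut at about 130% in these data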
STAT3 act: IL-6 driven STAT3 reporter potentiators, primary screen, U3A cells, luciferase, luminescence, MLSCN library; IL-6 STAT3-luciferase reporter; 100% = signal with IL-6 EC80 alone; activation (% of control), % at 5.6 µM; 0.91% of 190,000 active; AID 871, 2007;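 active = activation above the screen-wide mean of compound activation plus 3 SD, cut at about 130% in these data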
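system = STAT3-luciferase reporter U3A cells | reagent = IL-6 stimulus at 33 ng/mL final | timing = 1 h compound pre-exposure, 6 h IL-6 stimulation, 37 °C | measured by = luminescence | evaluation = % activation versus median of IL-6-stimulated wells | control set = IL-6-only wells as 100% reference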
APP 5'UTR act: activators of APP 5'UTR luciferase reporter, primary screen, SH-SY5Y cells. activation, % at 2 µM. SH-SY5Y APP 5'UTR luciferase reporter, luminescence; zero percent = DMSO vehicle wells. 1% of 190,000 active. AID 1276, 2008;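 active = activation above a set limit, based on mean plus 3 SD of controls, cut at about 140% in these data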
Each line names hits and unclear results; the compound was inactive in the other large screens.

O=C(NCCc1ccccc1)C1CCC(CNc2nc(=S)[nH]c3ccccc23)CC1 (stereo unspecified)	none
COc1ccc(CC(=O)Nc2ccc(OC)nc2)cc1	none
Cc1ccc(NC(=O)c2ccccc2-c2ccccc2C(=O)O)cc1	none
Cc1c(Cl)cccc1NC(CC(=O)c1ccccc1)C(=O)O (stereo unspecified)	none
COc1ccc(C(=O)NNC(=S)Nc2ccccc2)cc1	NF-kB neuron act 6.5, STAT1 act 130, APP 5'UTR act 141
CC1CCCN(CCOc2ccc3ccccc3c2Br)C1 (stereo unspecified)	none
O=C(NNc1ccnc2cc(Cl)ccc12)C1CCCCC1	STAT3 blocker 76.5, STAT1 blocker 35.9
COc1c(/C=N/NC(N)=S)c(C)nn1-c1ccccc1	none
O=C(NCCCn1ccnc1)C(Cc1ccccc1)N1C(=O)c2ccccc2C1=O (stereo unspecified)	none
Cn1c(=O)c2ncn(CC(=O)Nc3cccc(-c4nc5ccccc5s4)c3)c2n(C)c1=O	none
Cc1ccc(CNC(=O)CSc2ccsc2[N+](=O)[O-])cc1	STAT1 act 133.5
COc1ccc(CCc2nc(-c3ccc(-n4cccc4)cc3)no2)cc1	none
CCc1ccc(/C=C2\SC(=S)N(CCC(=O)N3CCN(C)CC3)C2=O)cc1	NF-kB neuron act 3.3
COC(=O)C1CCN(C(=O)COC(=O)CCc2nc3ccccc3c(=O)[nH]2)CC1	none
O=S(=O)(Nc1ccc(-c2nc3cccnc3s2)cc1)c1ccc(Cl)s1	STAT1 act 131.4
CN=c1scc(-c2ccccc2F)n1/N=C/c1ccc[nH]1	STAT3 blocker 110.3, STAT1 blocker 96.7
CC(C)(C)SCCNC(=O)c1ccccc1	STAT1 act 138.7 (no result: APP 5'UTR act)
Cc1ccc(C(=O)CSc2nnc(C(C)C)n2C)cc1C	NF-kB neuron act 3.4
CCc1cc(C(=O)N2CCCC(CNC(=O)c3ccc(-c4ccccc4)cc3)C2)no1 (stereo unspecified)	none
CC(=O)OCC(=O)[C@@]1(O)CC[C@H]2[C@@H]3CCC4=CC(=O)CC[C@]4(C)[C@H]3[C@@H](O)C[C@@]21C	none
COc1ccc(C=O)cc1Cn1ccnc1C	none
O=C(CSc1ccsc1[N+](=O)[O-])NCCc1ccccc1	STAT3 act 135.5
Cn1cc([N+](=O)[O-])c(C(=O)Nc2ccc(C(=O)N3CCCCC3)cc2)n1	none
CCN1C(=O)/C(=C\c2ccc(-c3ccc([N+](=O)[O-])cc3OC)o2)SC1=Nc1cccc(C(=O)O)c1	none
COc1ccc(-c2csc(NC(=O)c3ccccc3NS(=O)(=O)c3ccc(F)c(F)c3)n2)cc1	STAT3 blocker 79, STAT1 blocker 63
COc1ccc(OCCn2c(=O)sc3ccccc32)cc1	STAT1 act 136.9
CC(C)OC(=O)C1CC(C)(O)C(=O)C(C(=O)OC(C)C)C1c1ccc([N+](=O)[O-])cc1 (stereo unspecified)	none
COc1ccc(Oc2nccc(-c3ccccc3)c2C#N)cc1	STAT1 act 129.1
COc1ccccc1-c1nc(-c2ccc(Br)cc2)no1	NF-kB neuron act 4.66, STAT1 act 135.3, STAT3 act 135.1, APP 5'UTR act 162.5
CCn1cc(C(=O)N(CCC(C)C)c2c(N)n(Cc3ccccc3)c(=O)[nH]c2=O)c(=O)c2ccc(C)nc21	none
O=C(Nc1ccc2c(c1)OCCO2)c1cnc2ccccn2c1=O	STAT1 act 154 (no result: NF-kB neuron act)
CC1(C)N=C(N)NC(Nc2ccccc2Cl)=N1	none
c1ccc(Cc2cc(-c3ccccc3)on2)cc1	STAT1 act 132
COC(=O)CCn1[nH]c(=O)c2ccccc2c1=O	none
CC1(C)CC(=O)C/C(=N\NC(=O)CCc2ccc(S(=O)(=O)N3CCOCC3)cc2)C1	none
O=C(Nc1ccon1)c1cc2c(s1)CCCC2	NF-kB neuron act 5.6, STAT1 act 133, APP 5'UTR act 164
Cc1[nH]n(-c2cccc(Cl)c2)c(=O)c1C=NC12CN3CN(CN(C3)C1)C2	none
O=C1CCOc2cc(OCc3ccccc3)ccc21	NF-kB neuron act 6.3, STAT1 act 134
COc1ccc(C(=O)CN2C(=O)NC3(CCCCC3)C2=O)cc1OC	none
CCOCC(=O)Nc1nc2ccc(OC)cc2s1	none
CC(C)OCCCNS(=O)(=O)c1ccc2ccccc2c1	none
CCCCCc1ccc(-c2ccc(/C=C/C(N)=O)cc2)nc1	none
N#CC(c1ccc(Cl)nn1)c1c(F)cccc1Cl (stereo unspecified)	none
CCOC(=O)Cn1nc(-c2ccc(Cl)cc2)cc1N	none
